The values below come from the EternaBench riboswitch data.

For this data set, the system named is MS2 coat protein. Description: apparent Kd, MS2 coat protein; higher = weaker binding; RNA-MaP array; FMN 200 µM where present. In short, it runs like this:
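Binding was read on Illumina sequencing-chip clusters where stalled E. coli RNA polymerase had transcribed each design. A titration of SNAP-549-labelled MS2 coat protein began at 0.7 or 1.5 nM and doubled to 3 µM, once without ligand and once with constant ligand, in 100 mM Tris-HCl pH 7.5, 80 mM KCl, 4 mM MgCl2, BSA, DTT, yeast tRNA and Tween-20. The apparent Kd is the median of filtered per-cluster binding-curve fits, based on green signal normalised to red-channel RNA signal and control-cluster median Fmax.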

[1] abbreviates: designed as: OFF switch for flavin mononucleotide, no ligand.
Where [2] appears, read: ligand present: flavin mononucleotide, designed as: OFF switch for flavin mononucleotide.
Where [3] appears, read: designed as: ON switch for flavin mononucleotide, no ligand.
Where [4] appears, read: ligand present: flavin mononucleotide, designed as: ON switch for flavin mononucleotide.

What is called apparent Kd is a dissociation constant that holds for the conditions of the assay. As for “GGGCCCGGAGGAUAUACAUGAGGAUCACCCAUGUACCCGGGUUUUAUUGGGCCCGGGUGUAGAAGGUUGGGCCC”, the “apparent Kd” value was found to be 14.1 nM under setting [1] and 13.3 nM under setting [2].
As to “CCAGGCUUCGAGAAGGACAUGAGGAUCACCCAUGUGCGUGUGAAGCAGCCGUGAGGCUGCAUCAUGUAGGAUAUCGGAGUCUGC”, the “apparent Kd” value was 77.2 nM under setting [1] and 538 nM under setting [2].
For “UGGUACAUCAUAGGAUAUCGUGUGUAAACAUGAGGAUCACCCAUGUCAUACGAGAGUAUGUAGAUCGAGAAGGAUGAUGUACCU”, the “apparent Kd” value runs as follows: under setting [3], 18.1 nM; under setting [4], 16.1 nM.
Turning to “GGGACCUACGAGAAGGGCUACAUGAGGAUCACCCAUGUAAAUCUUCGGGUGGCAGGAUAUCGGCGGCUACAGGAGGGCCAGGUC”, the “apparent Kd” value under setting [2] worked out at 38.3 nM.
Take “GCCUGAUCAACUCUAGGCCCAGACAGAAGGGCACACGGUCUAAGUCACAUGAGGAUCACCCAUGUGCAGGAUAUGUCUCGACUC”: the “apparent Kd” value runs as follows: under setting [1], 8.03 nM; under setting [2], 21.4 nM.
On the same counts, the results for “GUCAGCUCGUGAGGAUAUACAACACUGCUUCGGCAGUGUAUUAAGAUCACAUGAGGAUCACCCAUGUAGAAGGCACGAGCUGGU” are 14.7 nM and 260 nM.
“UGGUAGUCAGGAUAUACGAACAUGUCGCCAGAUGUCAAGGUACAUGAGGAUCACCCAUGUAGAAGGGACUAGAA”: the “apparent Kd” value runs as follows: under setting [1], 44.5 nM; under setting [2], 48.2 nM.
The matching figures for “GCGUCGAGUGUGAGGAUAUGCUGGUCCUUGGAUCAGCAGAAGGCACAUGAGGAUCACCCAUGUGAAAACGAUGC”: 22.7 nM and 140 nM.
On the same counts, the results for “GUUAAGGUAGGAUAUACGAUAAGAUAGGGUAGAUAUAUAACACAUGAGGAUCACCCAUGUAGAAGGACCAAUUG” are 38.3 nM and 105 nM.
In the case of “UAUUCUAGAUAGGAUAUACUUUAUUUUUUUUUCGUAGAAGGAUCUACAUGAGGAUCACCCAUGUUAACAGCAGU”, the “apparent Kd” value by setting is: under setting [1], 55.5 nM; under setting [2], 50.8 nM.
Consider “CAGCCCUGAGGAUAUCCACCCUCGUACAUGAGGAUCACCCAUGUCUCCCUCUGGGCUUUCGGAGAAGGCAGGUAUC”, for which the “apparent Kd” value by setting is: under setting [1], 69 nM; under setting [2], 58.5 nM.
Take “GACACUAUGUUUGUCAGAUAGAGAGAGGAUAUGGGUUAUGAGACAUGAGGAUCACCCAUGUUUAUUCAGAAGGCUCGAGUACGA”: the “apparent Kd” value by setting is: under setting [3], 90.9 nM; under setting [4], 11.8 nM.
As for “GUAACGCUUGACAUGAGGAUCACCCAUGUUAGAUUGUUAUGUCAGGAUAUAGUCUAGAAACUAGACUAGAAGGGAUAUGUUACU”, the “apparent Kd” value reads like this: under setting [3], 69.6 nM; under setting [4], 29.4 nM.
For the sequence “AUCAUGUAAGGAUAUCUUACAUGUGACUUCGGUCACUGUCAAGAGAAGGUACAUGAGGAUCACCCAUGUAUGAC”, the “apparent Kd” value under setting [1] is 14.7 nM and the “apparent Kd” value under setting [2] amounted to 19 nM.
On the same counts, the results for “GUCAGCUCGUGAGGAUAUACAACACUGCUUCGUCAGUGUAUUAAGAUCACAUGAGGAUCACCCAUGUAGAAGGCACGAGCUGAU” are 12.2 nM and 211 nM.
The matching figures for “GCGAGUAAAGCAGGAUAUCUAUUGUCUCGGAAACAUGAGGAUCACCCAUGUAGAGAAGGGCUAAGUCAUACAAUUCGAACUCGC”: 11.2 nM and 10.8 nM.
On the same counts, the results for “UCCCUGUGAGGAUAUCUCGUUCCGGUGAAAUUAGCUAGAUGGGAGAAGGCACAUGAGGAUCACCCAUGUGACGA” are 22 nM and 26.6 nM.
In the case of “GCACGGCAUGUAGGAUAUCGAGCUCCGGGAGCUCGAGAAGGACAUGAGGAUCACCCAUGUGCUCACAGUGAGUGAGUGCUGUGC”, the “apparent Kd” value under setting [1] was 19.7 nM and the “apparent Kd” value under setting [2] stood at 38.8 nM.
With “GUUAUUAUUAGUUCAUACUAUAAGAUAGAAGGUGAUUUAUUGACAUGAGGAUCACCCAUGUAAUUCAAGGAUAUGUAGAUACUC”, the “apparent Kd” value runs as follows: under setting [3], 374 nM; under setting [4], 248 nM.
For “AAACUAGUAGAGGAUAUUCCAGGCAGUGUUUGAGAAGAAGGCUACACAUGAGGAUCACCCAUGUGGCCUGGUGG”, the “apparent Kd” value under setting [1] was found to be 13.6 nM and the “apparent Kd” value under setting [2] was found to be 17.1 nM.
As to “UAGAAGUCAGGAUAUCCUGCUCGUCACUUGCGUGAUGAGUAGGAGAAGGGACAUGAGGAUCACCCAUGUAAAGU”, the “apparent Kd” value under setting [1] turned out to be 56.5 nM and the “apparent Kd” value under setting [2] was found to be 63.9 nM.
As to “AGUUAAUAUCGAGGAUAUGUCUAGACACAUGAGGAUCACCCAUGUAUGUGUAUAGAAGGCGAAAUUAAAAGCAUGUUACAUGCA”, the “apparent Kd” value by setting is: under setting [3], 31.1 nM; under setting [4], 19.5 nM.
With “GUUAGUUAAGGAUAUACAGGGAGCUGCGGCGUCUCGCCGCAACAUGAGGAUCACCCAUGUAGAAGGUGACCUUU”, the “apparent Kd” value runs as follows: under setting [1], 529 nM; under setting [2], 406 nM.
Consider “UCUGGUCGAGGAUAUAUAUGACGUGCUUCGGCACGAAGAUCACAUGAGGAUCACCCAUGUAGAAGGCGACCAGA”, for which the “apparent Kd” value reads like this: under setting [1], 130 nM; under setting [2], 1160 nM.
The matching figures for “GUACGGGAGGAGAAGGGCUAGGAGGUCCAGCUUAUGUGUGUUGCAACAUGAGGAUCACCCAUGUAGCAGGAUAUCCUCUGUACA”: 46.3 nM and 332 nM.
Consider “GUUUUCGCAUGAGGAUAUGCUCGCAUUUCAAGAGCAGAAGGUAUGUCUAUAGACAUGAGGAUCACCCAUGUAUUUAUCAUUGAA”, for which the “apparent Kd” value by setting is: under setting [3], 273 nM; under setting [4], 118 nM.
Turning to “CAAUUGGCACAGAAGGGUGACAUGAGGAUCACCCAUGUAGCGUGGCACUCAGGAGGAACCACGCCACAGGAUAUGUGCGGGCAC”, the “apparent Kd” value reads like this: under setting [3], 65 nM; under setting [4], 76.6 nM.
“GCGGCUAAUGCAGGAUAUCGGCACGUGUAGUGCCGAGAAGGGCACAUGAGGAUCACCCAUGUGAUCAAUCAAUGUUAAUGCCGC”: the “apparent Kd” value reads like this: under setting [1], 8.86 nM; under setting [2], 44.2 nM.
The matching figures for “GUAGUGUAUGUAGGAUAUGUGAAGCAAAGCUUCACAGAAGGACAUGAGGAUCACCCAUGUAUUGCAGCCUGCAAUCAGGCUGCU”: 41 nM and 144 nM.
“GGAUCUAUGUAGAAGGCUGUCUUAAAAUAGGACAGAGGAUAUACAUGAGGAUCACCCAUGUACUCCUUUAAAAGGAUCCAAAUA”: the “apparent Kd” value by setting is: under setting [1], 5.77 nM; under setting [2], 11 nM.
Take “GCCAUCACAUGAGGAUAUGCUCGGGUUUCCCGAGCAGAAGGCAUGUCAUAAGACAUGAGGAUCACCCAUGUAGGUAAGAUGGCA”: the “apparent Kd” value reads like this: under setting [3], 292 nM; under setting [4], 13.6 nM.
The matching figures for “GGUCCGUAACAGAAGGCCGUAACUGGCGGUGGCGGAGGAUAUGUGGGCGGCCCUUGACAACAUGAGGAUCACCCAUGUAUGUAA”: 41.3 nM and 113 nM.
For “UGCCUUAGAGGAUAUACAUUGAAUUUGAUUCAUGUAAAACUACAUGAGGAUCACCCAUGUAGAAGGCUAGGGCU”, the “apparent Kd” value was 19.1 nM under setting [1] and 37.1 nM under setting [2].
The matching figures for “GGAUUACAUGAGGAUCACCCAUGUGAGGAUAUCGAUGUCCUCCCUCCCGUGCGGGACUCGAGAAGGCACUUGGA”: 51.9 nM and 78.8 nM.
On the same counts, the results for “AAAAUACAUGAGGAUCACCCAUGUCAGGAUAUUCCUGCAGCCUUGAAUAUGGGCUGGUGAAGAAGGGACGGUGA” are 40.1 nM and 105 nM.
For the sequence “GUCAGCUCGAGAGGAUAUACAACACUGCUUCGGCAGUGUAUUAAGAUCACAUGAGGAUCACCCAUGUAGAAGGCACGAGCUGAU”, the “apparent Kd” value is, setting by setting: under setting [1], 9.31 nM; under setting [2], 89.2 nM.
Take “UUGCCACAUGAGGAUCACCCAUGUGAGGAUAUGGCCUGUUUGGCGUGUGCUGGUUCUGUCAGAAGGCGCGUGGG”: the “apparent Kd” value by setting is: under setting [1], 31.6 nM; under setting [2], 36.5 nM.
The matching figures for “AAUAUGUUGCAGAAGGUUAUUUUUAUAACGAUCCACUUGACAUGAGGAUCACCCAUGUAAUUGUUGAAGGAUAUGCAAUAUAUU”: 6.79 nM and 7.11 nM.
The matching figures for “GAGCGCUGUCAAGGAUAUCCGAAAAGAAAAUAAGGAGAAGGUGACAUGAGGAUCACCCAUGUGCACUGGGUGGACGCGCGCUCC”: 459 nM and 256 nM.
On the same counts, the results for “GGGUUGUGAGGAUAUUAGUUGUACGUCAAUAGACGUAUAAGUGAGAAGGCACAUGAGGAUCACCCAUGUUCCUG” are 20.8 nM and 80.1 nM.
As for “GUAGAGUCAGGAUAUACAGAAAGUGGCUGGAAAACAGUGGCACAUGAGGAUCACCCAUGUAGAAGGGACUCUAC”, the “apparent Kd” value is, setting by setting: under setting [1], 89.4 nM; under setting [2], 215 nM.
On the same counts, the results for “AUGUACCGGUGAGGAUAUUUUUAAUAGAACUUUAUGAUAUACAUGAGGAUCACCCAUGUUACUUUAAAGAAGGCAUCGGAUUAA” are 17.7 nM and 14.2 nM.
For “UGUCAUUUACAGAAGGGUAGUUGGGUUAUACAUGAGGAUCACCCAUGUUAUACAGGAUAUGUGUAAAGUUAUUAUUAAAGUACA”, the “apparent Kd” value runs as follows: under setting [1], 30.1 nM; under setting [2], 36 nM.
On the same counts, the results for “CCGGAAAUAGAGGAUAUAGUACUGGAUACAGUACUAGAAGGCUAUACAUGAGGAUCACCCAUGUGUCCUACCGG” are 16 nM and 32.4 nM.
In the case of “UUCAACGAUGAAGGAUAUGUAUAAACAUGAGGACAUGAGGAUCACCCAUGUUGAUCACCCAUGUAGCAGAAGGUCAACAUGAGG”, the “apparent Kd” value under setting [3] turned out to be 360 nM and the “apparent Kd” value under setting [4] came to 142 nM.
With “GAGUUGAAGUUAGGAUAUUGGAUAGGGACGGAAUAAGAAGGAGCAAGACAUGAGGAUCACCCAUGUGUAGAAGAAGAGAUCCUC”, the “apparent Kd” value was found to be 352 nM under setting [1] and 227 nM under setting [2].
On the same counts, the results for “GCAUCGUCGACUGAUAAUGAGCCUAGAAGGCGGACAUGAGGAUCACCCAUGUCUGAUCCUCGGCCCGAGGAUAUAGGUUAAUGA” are 12.1 nM and 8.65 nM.
On to “AACAAUUAGUAAGGAUAUACUAGCGAUUAGCUUGUAGAAGGUACAGUCUUAUGUAUAACAAAUUAACAUGAGGAUCACCCAUGU”, for which the “apparent Kd” value is, setting by setting: under setting [3], 10.4 nM; under setting [4], 7.88 nM.
